The text below walks through data of ChEMBL document CHEMBL3351593, “Potent nonimmunosuppressive cyclophilin inhibitors with improved pharmaceutical properties and decreased transporter inhibition” (J Med Chem, 2014).

In series [1] the test system is Hepatitis C virus. The experiment in a line: Antiviral activity against HCV subtype 1b in human Huh7.5 cells expressing subgenomic HCV replicons and coexpressing luciferase reporter gene. The series is classed as functional, cell-based, Hepacivirus hominis. The following applies: genotype 1b, Huh-7. The gist of the method:
(§1)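 Stable Huh7.5 lines carrying genotype 1a or 1b subgenomic replicons with luciferase reporter, made by RNA electroporation and G418 selection. Assay run in phenol red-free DMEM without G418, sixteen half-log compound dilutions, in triplicate. Luciferase signal read after 72 h relative to DMSO controls, giving EC50.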

Series [2] is described as follows: AUC in rat plasma at 25 mg/kg, po after 72 hrs. The series is classed as ADME, organism-based. Also on record: time < 72 hr, dose 25 mg/kg, route oral. In short, it runs like this:
(§2)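 Oral dosing as a solution in MEPC: rat 25 mg/kg, dog 1 mg/kg. Blood and plasma collected separately over 0−72 h and AUC computed for each matrix.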

For series [3], the target named is T1, Solute carrier organic anion transporter family member 1B3 (Homo sapiens, UniProt Q9NPD5).
T1 sequence (Q9NPD5 whole entry): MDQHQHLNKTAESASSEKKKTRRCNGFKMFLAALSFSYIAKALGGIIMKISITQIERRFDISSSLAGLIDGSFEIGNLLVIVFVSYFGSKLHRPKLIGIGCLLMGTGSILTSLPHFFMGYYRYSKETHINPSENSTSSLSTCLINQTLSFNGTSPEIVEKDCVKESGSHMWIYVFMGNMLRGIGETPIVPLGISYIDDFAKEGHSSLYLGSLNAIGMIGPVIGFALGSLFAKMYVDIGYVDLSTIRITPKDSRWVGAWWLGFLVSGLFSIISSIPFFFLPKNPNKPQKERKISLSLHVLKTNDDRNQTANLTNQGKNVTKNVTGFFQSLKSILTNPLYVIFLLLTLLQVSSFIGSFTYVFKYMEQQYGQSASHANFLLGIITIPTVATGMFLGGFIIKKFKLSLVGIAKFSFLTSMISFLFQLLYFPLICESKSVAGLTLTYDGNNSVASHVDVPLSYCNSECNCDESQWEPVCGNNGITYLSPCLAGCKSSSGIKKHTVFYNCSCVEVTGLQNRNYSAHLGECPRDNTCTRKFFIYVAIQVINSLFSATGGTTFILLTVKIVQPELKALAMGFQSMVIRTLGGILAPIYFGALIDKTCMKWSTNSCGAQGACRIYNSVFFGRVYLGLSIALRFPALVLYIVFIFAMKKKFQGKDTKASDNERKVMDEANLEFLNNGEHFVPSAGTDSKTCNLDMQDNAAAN
The series is described as follows: Inhibition of OATP1B3 (unknown origin) expressed in HEK293 cells using [3H]estradiol-17beta-glucuronide substrate. The series is classed as ADME, cell-based. The gist of the method: (§3)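 Recombinant OATP1B1 or OATP1B3 expressed in HEK293 cells, with [3H]estradiol-17β-glucuronide as substrate; IC50 determined.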

In series [4] the test system is Hepatitis C virus. The experiment in a line: Antiviral activity against HCV subtype 1b in human Huh7.5 cells expressing subgenomic HCV replicons and coexpressing luciferase reporter gene in presence of 40% human serum. The series is classed as functional, cell-based, Hepacivirus hominis. The following applies: genotype 1b, Huh-7. In short, it runs like this:
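Genotype 1b luciferase replicon in Huh7.5 cells with 40% human serum added to the assay medium, in phenol red-free DMEM without G418. Sixteen half-log dilutions in triplicate. Luciferase read after 72 h relative to DMSO-treated cells, giving EC50.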
Background: In antiviral work, replicon cells carry a viral genome segment that copies itself.

Series [5] is described as follows: AUC in rat blood at 25 mg/kg, po after 72 hrs. Type of series: ADME, organism-based. The settings on record: whole blood. More on the design: time < 72 hr, dose 25 mg/kg, route oral. The gist of the method: as §2
Series [6] concerns the target T2, Solute carrier organic anion transporter family member 1B1 (Homo sapiens, UniProt Q9Y6L6).
T2 sequence (Q9Y6L6 whole entry): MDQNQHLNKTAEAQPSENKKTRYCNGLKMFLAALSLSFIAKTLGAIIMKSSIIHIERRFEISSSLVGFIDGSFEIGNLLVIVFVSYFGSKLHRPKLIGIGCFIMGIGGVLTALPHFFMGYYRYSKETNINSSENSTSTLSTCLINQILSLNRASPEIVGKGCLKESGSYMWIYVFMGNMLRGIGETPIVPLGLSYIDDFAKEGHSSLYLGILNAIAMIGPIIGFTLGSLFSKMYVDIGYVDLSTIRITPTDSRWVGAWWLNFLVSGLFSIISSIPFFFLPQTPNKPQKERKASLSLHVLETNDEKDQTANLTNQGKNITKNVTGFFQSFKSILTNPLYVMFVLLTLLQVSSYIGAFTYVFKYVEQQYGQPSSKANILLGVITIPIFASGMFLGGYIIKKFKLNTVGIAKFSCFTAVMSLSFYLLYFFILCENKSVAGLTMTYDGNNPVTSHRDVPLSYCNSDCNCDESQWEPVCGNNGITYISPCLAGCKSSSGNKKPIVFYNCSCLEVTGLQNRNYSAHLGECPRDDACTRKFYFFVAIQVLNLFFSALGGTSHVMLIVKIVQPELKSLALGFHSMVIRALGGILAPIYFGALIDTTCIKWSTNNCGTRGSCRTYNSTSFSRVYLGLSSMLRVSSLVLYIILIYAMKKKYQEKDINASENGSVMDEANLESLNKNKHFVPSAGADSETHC
The series is described as follows: Inhibition of OATP1B1 (unknown origin) expressed in HEK293 cells using [3H]estradiol-17beta-glucuronide substrate. The series is classed as ADME, cell-based. The gist of the method: as §3

Series [7] in a line: Kinetic solubility of the compound in pH 7.0 water. Type of series: physicochemical. The settings on record: read-out: Kinetic_solubility.
The nature of series [8]: Lipophilicity, log D of the compound. Type of series: physicochemical. The following applies: octanol/water.
Series [9] deals with Peptidyl-prolyl cis-trans isomerase A (Homo sapiens, UniProt P62937). The series is described as follows: Binding affinity to human cyclophilin A by surface plasmon resonance method.
Series [10] addresses ATP-dependent translocase ABCB1 (Homo sapiens, UniProt P08183). The series is described as follows: Inhibition of MDR1 (unknown origin) expressed in MDA T0.3 cells using rhodamine 123 substrate. Type of series: ADME, cell-based. In short, it runs like this:
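MDR1 activity in MDA T0.3 cells, measured with rhodamine 123 as substrate; IC50 reported.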

For series [11], the system named is Hepatitis C virus. The series is described as follows: Antiviral activity against HCV subtype 1a in human Huh7.5 cells expressing subgenomic HCV replicons and coexpressing luciferase reporter gene. The series is classed as functional, cell-based, Hepacivirus hominis. The settings on record: Huh-7. In short, it runs like this:
as §1

In series [12] the target is Peptidyl-prolyl cis-trans isomerase B (Homo sapiens, UniProt P23284). The series is described as follows: Binding affinity to human cyclophilin B by surface plasmon resonance method. In short, it runs like this:
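Biotinylated cyclophilin proteins examined by single-cycle kinetics SPR. Running buffer 10 mM HEPES pH 7.4, 150 mM NaCl, 0.05% P20, 3% DMSO, with inhibitor. Each concentration injected for 1 min at 50 μL/min, then 10 min dissociation. kon, koff and KD obtained from a 1:1 binding fit.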
On the technique in general: In SPR one partner is held on a chip, and binding of the other changes the refractive index at the surface.

The target in the next series is Bile salt export pump (Homo sapiens, UniProt O95342). The series is described as follows: Inhibition of BSEP (unknown origin) expressed in HEK293 cells using [3H]taurocholic acid substrate. Type of series: ADME, cell-based. In short, it runs like this:
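BSEP activity in HEK293 cells, measured with [3H]taurocholic acid uptake as substrate; IC50 reported.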

Series [13] in a line: Cytotoxicity against human MT4 cells by CDCF probe based assay. Type of series: cell-based.

Each structure is given as a SMILES string. ≈ marks a conversion by molar mass, not a printed value.

ATP-dependent translocase ABCB1, sequence (P08183 whole entry): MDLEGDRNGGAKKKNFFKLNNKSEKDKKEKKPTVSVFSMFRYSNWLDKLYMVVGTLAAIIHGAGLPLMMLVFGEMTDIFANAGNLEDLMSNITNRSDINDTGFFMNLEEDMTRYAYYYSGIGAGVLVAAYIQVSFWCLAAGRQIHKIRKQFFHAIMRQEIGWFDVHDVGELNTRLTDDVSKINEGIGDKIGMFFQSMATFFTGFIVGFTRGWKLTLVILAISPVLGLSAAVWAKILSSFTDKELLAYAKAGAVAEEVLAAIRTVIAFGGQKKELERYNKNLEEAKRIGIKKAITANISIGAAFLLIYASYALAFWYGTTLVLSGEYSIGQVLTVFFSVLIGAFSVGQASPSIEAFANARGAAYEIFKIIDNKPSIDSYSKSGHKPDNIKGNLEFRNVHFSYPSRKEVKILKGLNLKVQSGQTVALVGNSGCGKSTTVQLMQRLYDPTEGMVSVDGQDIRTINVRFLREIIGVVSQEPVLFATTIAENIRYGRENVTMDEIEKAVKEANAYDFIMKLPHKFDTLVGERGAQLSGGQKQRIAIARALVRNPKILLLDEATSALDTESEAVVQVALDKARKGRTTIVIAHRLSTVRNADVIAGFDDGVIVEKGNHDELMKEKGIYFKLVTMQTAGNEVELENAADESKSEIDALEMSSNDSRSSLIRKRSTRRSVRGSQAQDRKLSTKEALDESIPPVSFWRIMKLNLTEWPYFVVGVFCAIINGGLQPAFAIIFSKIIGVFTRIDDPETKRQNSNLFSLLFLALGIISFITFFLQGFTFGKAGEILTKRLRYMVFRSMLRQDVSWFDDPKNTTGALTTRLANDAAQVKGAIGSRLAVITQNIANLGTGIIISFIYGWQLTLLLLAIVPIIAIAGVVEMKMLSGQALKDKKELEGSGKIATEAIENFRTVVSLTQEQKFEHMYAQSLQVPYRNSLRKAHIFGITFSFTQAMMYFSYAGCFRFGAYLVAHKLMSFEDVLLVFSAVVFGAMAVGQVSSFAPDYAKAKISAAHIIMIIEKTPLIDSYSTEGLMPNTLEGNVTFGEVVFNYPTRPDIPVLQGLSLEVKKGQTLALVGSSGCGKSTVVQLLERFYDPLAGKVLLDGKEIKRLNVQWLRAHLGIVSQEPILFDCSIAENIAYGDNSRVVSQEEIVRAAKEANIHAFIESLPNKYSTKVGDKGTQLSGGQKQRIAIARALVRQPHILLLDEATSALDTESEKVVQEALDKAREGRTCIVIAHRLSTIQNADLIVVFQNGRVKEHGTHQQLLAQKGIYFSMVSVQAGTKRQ
Peptidyl-prolyl cis-trans isomerase A, sequence (P62937 whole entry): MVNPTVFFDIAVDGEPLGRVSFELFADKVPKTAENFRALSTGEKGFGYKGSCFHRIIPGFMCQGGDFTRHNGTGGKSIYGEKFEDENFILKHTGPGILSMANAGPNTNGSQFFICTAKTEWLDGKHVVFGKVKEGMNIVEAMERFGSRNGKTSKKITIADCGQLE
Bile salt export pump, sequence (O95342 whole entry): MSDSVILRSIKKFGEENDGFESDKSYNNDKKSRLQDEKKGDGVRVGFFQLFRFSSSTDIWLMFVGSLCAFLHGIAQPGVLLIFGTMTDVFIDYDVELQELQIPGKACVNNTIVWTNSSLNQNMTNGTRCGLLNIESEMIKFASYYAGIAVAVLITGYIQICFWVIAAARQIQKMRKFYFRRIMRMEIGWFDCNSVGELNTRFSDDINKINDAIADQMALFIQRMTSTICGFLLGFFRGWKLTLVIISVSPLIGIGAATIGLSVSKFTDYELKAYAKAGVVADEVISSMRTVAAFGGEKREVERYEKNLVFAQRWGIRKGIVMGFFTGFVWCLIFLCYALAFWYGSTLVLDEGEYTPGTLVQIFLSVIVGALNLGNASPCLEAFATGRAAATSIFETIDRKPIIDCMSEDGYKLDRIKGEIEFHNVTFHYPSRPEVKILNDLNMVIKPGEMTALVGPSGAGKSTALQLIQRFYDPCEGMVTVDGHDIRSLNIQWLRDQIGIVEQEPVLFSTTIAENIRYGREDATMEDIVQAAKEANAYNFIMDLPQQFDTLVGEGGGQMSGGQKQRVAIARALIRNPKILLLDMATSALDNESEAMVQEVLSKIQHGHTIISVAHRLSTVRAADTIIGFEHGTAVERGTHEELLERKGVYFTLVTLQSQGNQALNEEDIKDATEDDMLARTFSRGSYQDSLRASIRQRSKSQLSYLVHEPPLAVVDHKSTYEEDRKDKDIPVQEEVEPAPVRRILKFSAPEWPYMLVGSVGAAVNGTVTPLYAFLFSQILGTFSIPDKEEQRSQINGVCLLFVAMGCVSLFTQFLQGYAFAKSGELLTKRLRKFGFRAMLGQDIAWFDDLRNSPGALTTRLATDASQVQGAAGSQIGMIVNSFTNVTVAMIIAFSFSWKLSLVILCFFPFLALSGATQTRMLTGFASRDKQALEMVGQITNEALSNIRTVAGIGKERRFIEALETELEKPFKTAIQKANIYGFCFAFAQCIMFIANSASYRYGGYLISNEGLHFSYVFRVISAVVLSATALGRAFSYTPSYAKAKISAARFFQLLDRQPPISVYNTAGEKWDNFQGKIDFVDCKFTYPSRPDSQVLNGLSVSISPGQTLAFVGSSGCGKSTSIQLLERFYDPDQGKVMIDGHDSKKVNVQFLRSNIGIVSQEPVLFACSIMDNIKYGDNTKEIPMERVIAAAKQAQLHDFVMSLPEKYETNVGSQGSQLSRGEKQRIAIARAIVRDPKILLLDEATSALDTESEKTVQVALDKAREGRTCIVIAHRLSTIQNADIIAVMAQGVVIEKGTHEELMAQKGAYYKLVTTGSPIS
Peptidyl-prolyl cis-trans isomerase B, sequence (P23284 whole entry): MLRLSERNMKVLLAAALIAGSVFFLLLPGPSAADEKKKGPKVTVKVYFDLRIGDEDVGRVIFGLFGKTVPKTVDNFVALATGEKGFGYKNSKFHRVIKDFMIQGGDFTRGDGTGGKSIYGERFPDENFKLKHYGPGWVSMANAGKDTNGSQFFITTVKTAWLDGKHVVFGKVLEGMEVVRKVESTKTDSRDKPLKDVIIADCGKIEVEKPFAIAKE

As to `C/C=C/C[C@@H](C)[C@@H](O)[C@H]1C(=O)N[C@@H](CC)C(=O)N(C)[C@H](C)C(=O)N(CC)[C@@H](C(C)C)C(=O)N[C@@H](C(C)C)C(=O)N(C)[C@@H](CC(C)C)C(=O)N[C@@H](C)C(=O)N[C@H](C)C(=O)N(C)[C@@H](CC(C)C)C(=O)N(C)[C@@H](CC(C)C)C(=O)N(C)[C@@H](C(C)C)C(=O)N1C` [ALISPORIVIR], the EC50 with Hepatitis C virus [1] turned out to be 46 nM; in the series with Hepatitis C virus [4], 116 nM; in the series on Hepatitis C virus [11], 70 nM. The AUC at 72 h in series [2] was found to be 2.3 µM·h; in [5] it was 22.1 µM·h. The IC50 in [3] is 220 nM; in series [6], 180 nM; in [10] it was 590 nM; at Bile salt export pump, 110 nM. Also, in [7], the solubility kinetic is under 5 µg/mL. Moreover, the logD in series [8] was over 6. The dissociation constant Kd is 2.2 nM in [9] and 1 nM in [12]. The compound also registered a CC50 in series [13] of over 20000 nM.
As to `C/C=C/C[C@@H](C)[C@@H](O)[C@H]1C(=O)N[C@@H](CC)C(=O)N(C)[C@H](C)C(=O)N(C)[C@@H]([C@@H](C)CN2CCN(CCOC)CC2)C(=O)N[C@@H](C(C)C)C(=O)N(C)[C@@H](CC(C)C)C(=O)N[C@@H](C)C(=O)N[C@H](C)C(=O)N(C)[C@@H](CC(C)C)C(=O)N(C)[C@@H](CC(C)C)C(=O)N(C)[C@@H](C(C)C)C(=O)N1C`, the EC50 was 40 nM in the series with Hepatitis C virus [1], 42 nM in the series with Hepatitis C virus [4] and 70 nM in the series on Hepatitis C virus [11]. Moreover, the exposure (AUC) at 72 h in [2] amounted to 5.8 µM·h; in [5] it was 58.4 µM·h. The IC50 in [3] was found to be 880 nM; in [6], 1200 nM; in series [10] it was 6300 nM; on Bile salt export pump, 1600 nM. In addition, the solubility kinetic in series [7] amounted to 1100 µg/mL (≈ 818 µM). The pH-dependent lipophilicity (logD) in series [8] stood at 3.9. In addition, the Kd in series [9] and in series [12] was 1.2 nM throughout. In series [13], this compound gave a CC50 of over 50000 nM.

What is called EC50 is the concentration giving half of the maximal effect. For orientation: AUC means the area under the concentration-time curve, a measure of exposure. Broadly, the IC50 is the concentration that inhibits the measured activity by half. By logD is commonly meant lipophilicity at a set pH, counting ionised and neutral species. What is called Kd is the constant that tells how readily two partners part at equilibrium. A high value points to weaker binding. As usually defined, the CC50 is the concentration at which the toxic effect on the cells reaches its halfway point. Read a high CC50 as better tolerance by the cells.
